Data from ChEMBL document CHEMBL1140884, “Oligodeoxyribonucleotide-based antagonists for Toll-like receptors 7 and 9” (2009).
Calls of active or inactive are those of the source. No cut-off for these calls is given here.

Tests used:
[1] = target: T1, Toll-like receptor 9 (Mus musculus) (UniProt Q9EQU3); assay: Antagonist activity at mouse TLR9 expressed in HEK293 cells assessed as inhibition of 5'-CTATCTGACGTTCTCTGT-3'-induced NF-kappaB activation by SEAP reporter gene assay; type: functional, cell-based
T1 sequence (whole entry): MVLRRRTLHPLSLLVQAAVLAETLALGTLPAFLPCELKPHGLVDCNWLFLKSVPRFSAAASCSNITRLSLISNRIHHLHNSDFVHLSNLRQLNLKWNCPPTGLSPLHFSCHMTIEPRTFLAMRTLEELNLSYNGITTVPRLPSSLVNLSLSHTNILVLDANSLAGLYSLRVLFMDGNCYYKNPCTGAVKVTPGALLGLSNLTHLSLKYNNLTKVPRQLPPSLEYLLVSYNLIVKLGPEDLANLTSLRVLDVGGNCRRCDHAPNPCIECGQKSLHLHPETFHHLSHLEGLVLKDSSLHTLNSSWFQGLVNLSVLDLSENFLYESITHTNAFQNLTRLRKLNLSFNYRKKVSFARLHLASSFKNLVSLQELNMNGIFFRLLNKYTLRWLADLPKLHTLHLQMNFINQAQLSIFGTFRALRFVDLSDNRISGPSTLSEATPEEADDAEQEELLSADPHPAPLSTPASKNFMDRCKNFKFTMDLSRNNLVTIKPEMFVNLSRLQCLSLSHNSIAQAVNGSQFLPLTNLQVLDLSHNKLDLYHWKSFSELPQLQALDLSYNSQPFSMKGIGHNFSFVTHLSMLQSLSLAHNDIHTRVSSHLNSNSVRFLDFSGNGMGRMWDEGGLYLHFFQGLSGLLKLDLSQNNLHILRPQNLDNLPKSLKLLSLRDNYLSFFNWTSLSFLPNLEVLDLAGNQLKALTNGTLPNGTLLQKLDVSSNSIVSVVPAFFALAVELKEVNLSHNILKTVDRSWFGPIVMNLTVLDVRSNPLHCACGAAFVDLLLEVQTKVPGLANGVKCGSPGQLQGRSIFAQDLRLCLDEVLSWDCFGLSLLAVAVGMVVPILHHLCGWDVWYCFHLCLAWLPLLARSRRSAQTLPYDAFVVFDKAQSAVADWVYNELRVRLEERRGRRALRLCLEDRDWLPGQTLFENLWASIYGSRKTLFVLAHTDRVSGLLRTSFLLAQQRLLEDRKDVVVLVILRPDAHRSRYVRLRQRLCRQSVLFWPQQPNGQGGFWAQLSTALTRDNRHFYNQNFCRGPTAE
Outline: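 Mouse TLR9-HEK293 cells were transfected with a SEAP reporter for 6 h. They were then stimulated for 18 h with agonist (0.25 or 0.5 µg/mL) plus increasing antagonist concentrations or set agonist:antagonist ratios. Quanti-Blue read-out, reported as % NF-κB activity with agonist alone as 100%.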

[2] = target: T1, Toll-like receptor 9 (Mus musculus); assay: Antagonist activity at TLR9 in mouse J774 cells assessed as inhibition of 5'-TCTGACRTTCT-X-TCTTRCAGTCT-3'-induced NF-kappaB activation pretreated for 1 hr; type: functional, cell-based
Outline: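 J774 cells at 5×10^6 cells/well were preincubated with antagonist for 1 h. Agonist was then added: TLR9 agonist 1 µg/mL, an RNA-based TLR7/8 agonist, or LPS 100 ng/mL. Antagonist was used at 5–40 µg/mL or at the indicated agonist ratios. Nuclear extracts were taken 1 h after agonist and analysed by EMSA.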

Mus musculus [3] = assay: Inhibition of 5'-TCTGACRTTCT-X-TCTTRCAGTCT-3'-induced IL12 production in C57BL/6 mouse pretreated before up to 48 hrs of induction at 10 mg/kg, sc; type: functional, organism-based; design: dose 10 mg/kg
Outline: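 C57BL/6 mice received antagonist or control 10 mg/kg sc, either with TLR9 agonist 0.25 mg/kg sc or up to 48 h before it. Serum IL-12 was measured 2 h after agonist. Two or three independent experiments; mean ± SEM, Student's t test versus PBS.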

Mus musculus [4] = assay: Inhibition of 5'-TCTGACRTTCT-X-TCTTRCAGTCT-3'-induced IL10 production in C57BL/6 mouse treated 72 hrs before induction at 10 mg/kg, sc; type: functional; conditions: C57BL/6, sc, route subcutaneous
Outline: (§1)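 Female C57BL/6 mice (n=3) received antagonist 10 mg/kg sc in the right flank. After 72 h, TLR9 agonist 0.25 mg/kg sc was given in the left flank. Serum was taken 2 h after agonist and cytokines/chemokines were measured by Luminex multiplex assay. Representative of at least three experiments.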

Mus musculus [5] = assay: Inhibition of 5'-TCTGACRTTCT-X-TCTTRCAGTCT-3'-induced MCP1 production in C57BL/6 mouse treated 72 hrs before induction at 10 mg/kg, sc; type: functional; conditions: C57BL/6, sc, route subcutaneous; outline: as §1
Mus musculus [6] = assay: Inhibition of 5'-TCTGACRTTCT-X-TCTTRCAGTCT-3'-induced KC production in C57BL/6 mouse treated 72 hrs before induction at 10 mg/kg, sc; type: functional; conditions: C57BL/6, sc, route subcutaneous; outline: as §1
Mus musculus [7] = assay: Inhibition of 5'-TCTGACRTTCT-X-TCTTRCAGTCT-3'-induced MIG production in C57BL/6 mouse treated 72 hrs before induction at 10 mg/kg, sc; type: functional; conditions: C57BL/6, sc, route subcutaneous; outline: as §1
Mus musculus [8] = assay: Inhibition of 5'-UGCUGUUCUG-X-GUCUUGUCGU-5'-induced IL12 production in C57BL/6 mouse treated 72 hrs before induction at 10 mg/kg, sc; type: functional; conditions: C57BL/6, sc, route subcutaneous
Outline: (§2)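 Female C57BL/6 mice, 6-8 weeks, n = 3, given antagonist 10 mg/kg sc in the right flank. After 72 h, agonist given sc in the left flank: TLR7/8 RNA agonist at 50 mg/kg or TLR9 agonist at 0.25 mg/kg. Serum collected 2 h after agonist by retro-orbital bleeding; cytokines/chemokines by mouse 20-plex Luminex bead assay.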

Mus musculus [9] = assay: Inhibition of 5'-UGCUGUUCUG-X-GUCUUGUCGU-5'-induced IL6 production in C57BL/6 mouse treated 72 hrs before induction at 10 mg/kg, sc; type: functional; conditions: C57BL/6, sc, route subcutaneous; outline: as §2
Mus musculus [10] = assay: Inhibition of 5'-UGCUGUUCUG-X-GUCUUGUCGU-5'-induced KC production in C57BL/6 mouse treated 72 hrs before induction at 10 mg/kg, sc; type: functional; conditions: C57BL/6, sc, route subcutaneous; outline: as §2
B = assay: Inhibition of 5'-TCTGTCRTTCT-X-TCTTRCTGTCT-5'-induced IL6 secretion in MRL/lpr mouse splenic B cells after 24 hrs by ELISA; type: functional, cell-based
Outline: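 Splenic B cells from MRL/lpr mice, purified by B-cell isolation kit (>95% B220+), cultured at 5×10^5 cells/200 μL in RPMI-1640 with 10% FBS and penicillin/streptomycin; stimulated with 1 μg/mL TLR9 agonist with or without antagonist at 0.3, 1 or 3 μg/mL, or antagonist 3 μg/mL alone. Supernatants taken at 24 h; IL-6 by sandwich ELISA.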

[11] = target: T1, Toll-like receptor 9 (Mus musculus); assay: Antagonist activity at TLR9 in mouse J774 cells assessed as inhibition of 5'-TCTGACRTTCT-X-TCTTRCAGTCT-3'-induced NF-kappaB activation pretreated for 1 hr in presence of increasing levels of 5'-TCTGACRTTCT-X-TCTTRCAGTCT-3'; type: functional, cell-based
Outline: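 Reversibility test: J774 cells were stimulated with varying doses of TLR9 agonist, with or without a fixed 10 µg/mL antagonist, for 1 h. Nuclear extracts were analysed for NF-κB by EMSA.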

Activity [1]: Active
Activity [2]: Dose-dependent effect
Activity [11]: inactive
Compound: CO[C@@H]1[C@H](OP(=O)(S)OC[C@H]2O[C@@H](n3ccc(N)nc3=O)C[C@@H]2OP(=O)(S)OC[C@H]2O[C@@H](n3ccc4c(=O)[nH]c(N)nc43)C[C@@H]2OP(=O)(S)OC[C@H]2O[C@@H](n3cc(C)c(=O)[nH]c3=O)C[C@@H]2OP(=O)(S)OC[C@H]2O[C@@H](n3cc(C)c(=O)[nH]c3=O)C[C@@H]2OP(=O)(S)OC[C@H]2O[C@@H](n3ccc(N)nc3=O)C[C@@H]2OP(=O)(S)OC[C@H]2O[C@@H](n3cc(C)c(=O)[nH]c3=O)C[C@@H]2OP(=O)(S)OC[C@H]2O[C@@H](n3ccc(N)nc3=O)C[C@@H]2OP(=O)(S)OC[C@H]2O[C@@H](n3cc(C)c(=O)[nH]c3=O)C[C@@H]2OP(=O)(S)OC[C@H]2O[C@@H](n3cnc4c(=O)[nH]c(N)nc43)C[C@@H]2OP(=O)(S)OC[C@H]2O[C@@H](n3cc(C)c(=O)[nH]c3=O)C[C@@H]2O)[C@@H](COP(=O)(S)O[C@H]2[C@@H](OC)[C@H](n3cnc4c(=O)[nH]c(N)nc43)O[C@@H]2COP(=O)(S)O[C@H]2C[C@H](n3cc(C)c(=O)[nH]c3=O)O[C@@H]2COP(=O)(S)O[C@H]2C[C@H](n3ccc(N)nc3=O)O[C@@H]2COP(=O)(S)O[C@H]2C[C@H](n3cc(C)c(=O)[nH]c3=O)O[C@@H]2COP(=O)(S)O[C@H]2C[C@H](n3cnc4c(N)ncnc43)O[C@@H]2COP(=O)(S)O[C@H]2C[C@H](n3cc(C)c(=O)[nH]c3=O)O[C@@H]2COP(=O)(S)O[C@@H]2C[C@@H](n3ccc(N)nc3=O)O[C@H]2CO)O[C@H]1n1cnc2c(N)ncnc21 (some centres not stated)
Activity (Mus musculus [3]): Active
inhibition in vivo at 10 mg/kg (Mus musculus [4]): ≥ 50%
inhibition in vivo at 10 mg/kg (Mus musculus [5]): ≥ 50%
inhibition in vivo at 10 mg/kg (Mus musculus [6]): ≥ 50%
inhibition in vivo at 10 mg/kg (Mus musculus [7]): ≥ 50%
inhibition in vivo at 10 mg/kg (Mus musculus [8]): ≥ 50%
inhibition in vivo at 10 mg/kg (Mus musculus [9]): ≥ 50%
inhibition in vivo at 10 mg/kg (Mus musculus [10]): ≥ 50%
Activity (B): Dose-dependent effect
